These results are taken from ChEMBL document CHEMBL1949601, “γ-Carbolines: a novel class of cannabinoid agonists with high aqueous solubility and restricted CNS penetration” (Bioorg Med Chem Lett, 2012).

Converted amounts (≈) assume the structure as drawn. A value given as a limit tells only on which side of the number the result lay.

The nature of data set [1]: Ratio of drug uptake in brain to plasma of Sprague-Dawley rat at 1 mg/kg, sc. On the set-up: dose 1 mg/kg, route subcutaneous. It counts as ADME, organism-based. The following applies: read-out: BPR.
A further data set concerns the target Cannabinoid receptor 2 (Homo sapiens, UniProt P34972). Kind of data set: Binding affinity to human CB2 receptor.
Data set [2] in a line: Aqueous solubility of the compound at pH 7.4. It counts as physicochemical.
Data set [3] deals with T1, Cannabinoid receptor 1 (Homo sapiens, UniProt P21554). As to the kind of experiment: Displacement of [3H]-CP55,940 from human CB1 receptor expressed in HEK293 cells. It counts as cell-based. (In a radioligand displacement assay an active substance lowers the binding of a labelled ligand.)
The target of data set [4] is T1, Cannabinoid receptor 1. Kind of data set: Agonist activity at human CB1 receptor expressed in HEK293 EBNA cells by [35S]GTPgamma binding assay. It counts as functional, cell-based.
Data set [5] in a line: Metabolic stability in human liver microsomes. The settings on record: read-out: Stability. The format is ADME, Microsome.
A short description of data set [6]: Dissociation constant, pKa of the compound. The format is physicochemical.
Data set [7] addresses Voltage-gated inwardly rectifying potassium channel KCNH2 (Homo sapiens, UniProt Q12809). As to the kind of experiment: Inhibition of human Erg by voltage ion flux electrophysiological assay.
The target of data set [8] is T1, Cannabinoid receptor 1. As to the kind of experiment: Partial agonist activity at human CB1 receptor expressed in HEK293 EBNA cells by [35S]GTPgamma binding assay relative to Win55,212-2. The format is functional, cell-based. The essentials: (§1)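 Membranes from HEK293 EBNA cells stably transfected with cloned human CB1; agonism read out as [35S]GTPγS binding, EC50 determined; Emax expressed relative to Win55,212-2 as reference agonist. Mean of at least 2 independent measurements.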

For data set [9], the target named is T1, Cannabinoid receptor 1. Kind of data set: Partial agonist activity at human CB1 receptor expressed in HEK293 EBNA cells by [35S]GTPgamma binding assay. The format is functional, cell-based. The essentials: as §1
Data set [10] in a line: Apparent permeability across human Caco2 cells. The format is ADME, cell-based. The following applies: Caco-2.
Data set [11] can be described thus: Metabolic stability in rat liver microsomes. The format is ADME, Microsome. The settings on record: read-out: Stability.
Data set [12] has as its target Cannabinoid receptor 1 (Rattus norvegicus) (UniProt P20272). Kind of data set: Agonist activity at CB1 receptor in rat brain tissue relative to control. It counts as functional, tissue-based.
The target of data set [13] is Cannabinoid receptor 1 (Rattus norvegicus, UniProt P20272). As to the kind of experiment: Agonist activity at CB1 receptor in rat brain tissue. The format is functional, tissue-based.
Sequence of Cannabinoid receptor 1 (Rattus norvegicus, UniProt P20272) (P20272 whole entry): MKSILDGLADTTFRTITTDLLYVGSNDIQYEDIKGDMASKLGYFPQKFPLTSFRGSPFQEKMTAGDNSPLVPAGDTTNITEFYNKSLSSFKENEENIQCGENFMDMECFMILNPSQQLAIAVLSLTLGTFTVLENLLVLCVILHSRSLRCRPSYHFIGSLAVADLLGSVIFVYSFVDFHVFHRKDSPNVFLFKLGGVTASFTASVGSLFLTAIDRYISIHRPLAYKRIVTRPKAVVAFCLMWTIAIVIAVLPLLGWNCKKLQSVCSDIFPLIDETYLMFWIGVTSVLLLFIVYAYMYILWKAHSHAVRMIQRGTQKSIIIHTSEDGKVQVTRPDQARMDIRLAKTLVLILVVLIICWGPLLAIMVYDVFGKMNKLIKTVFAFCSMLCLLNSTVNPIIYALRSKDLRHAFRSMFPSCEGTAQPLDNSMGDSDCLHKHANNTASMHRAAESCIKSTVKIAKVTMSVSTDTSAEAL

T1 sequence (P21554 whole entry): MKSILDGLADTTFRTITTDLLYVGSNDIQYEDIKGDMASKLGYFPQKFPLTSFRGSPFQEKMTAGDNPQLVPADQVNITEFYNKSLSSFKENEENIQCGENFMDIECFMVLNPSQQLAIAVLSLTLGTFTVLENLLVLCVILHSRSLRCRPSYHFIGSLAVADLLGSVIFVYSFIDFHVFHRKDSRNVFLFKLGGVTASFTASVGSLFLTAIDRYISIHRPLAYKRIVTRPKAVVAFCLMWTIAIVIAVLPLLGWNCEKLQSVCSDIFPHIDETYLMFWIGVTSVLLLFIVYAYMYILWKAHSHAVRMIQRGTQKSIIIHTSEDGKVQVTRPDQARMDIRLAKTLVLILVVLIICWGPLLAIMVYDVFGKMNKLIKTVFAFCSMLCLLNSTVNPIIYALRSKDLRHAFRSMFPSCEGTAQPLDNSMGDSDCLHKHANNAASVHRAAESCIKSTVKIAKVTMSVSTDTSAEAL
Sequence of Voltage-gated inwardly rectifying potassium channel KCNH2 (Q12809 whole entry): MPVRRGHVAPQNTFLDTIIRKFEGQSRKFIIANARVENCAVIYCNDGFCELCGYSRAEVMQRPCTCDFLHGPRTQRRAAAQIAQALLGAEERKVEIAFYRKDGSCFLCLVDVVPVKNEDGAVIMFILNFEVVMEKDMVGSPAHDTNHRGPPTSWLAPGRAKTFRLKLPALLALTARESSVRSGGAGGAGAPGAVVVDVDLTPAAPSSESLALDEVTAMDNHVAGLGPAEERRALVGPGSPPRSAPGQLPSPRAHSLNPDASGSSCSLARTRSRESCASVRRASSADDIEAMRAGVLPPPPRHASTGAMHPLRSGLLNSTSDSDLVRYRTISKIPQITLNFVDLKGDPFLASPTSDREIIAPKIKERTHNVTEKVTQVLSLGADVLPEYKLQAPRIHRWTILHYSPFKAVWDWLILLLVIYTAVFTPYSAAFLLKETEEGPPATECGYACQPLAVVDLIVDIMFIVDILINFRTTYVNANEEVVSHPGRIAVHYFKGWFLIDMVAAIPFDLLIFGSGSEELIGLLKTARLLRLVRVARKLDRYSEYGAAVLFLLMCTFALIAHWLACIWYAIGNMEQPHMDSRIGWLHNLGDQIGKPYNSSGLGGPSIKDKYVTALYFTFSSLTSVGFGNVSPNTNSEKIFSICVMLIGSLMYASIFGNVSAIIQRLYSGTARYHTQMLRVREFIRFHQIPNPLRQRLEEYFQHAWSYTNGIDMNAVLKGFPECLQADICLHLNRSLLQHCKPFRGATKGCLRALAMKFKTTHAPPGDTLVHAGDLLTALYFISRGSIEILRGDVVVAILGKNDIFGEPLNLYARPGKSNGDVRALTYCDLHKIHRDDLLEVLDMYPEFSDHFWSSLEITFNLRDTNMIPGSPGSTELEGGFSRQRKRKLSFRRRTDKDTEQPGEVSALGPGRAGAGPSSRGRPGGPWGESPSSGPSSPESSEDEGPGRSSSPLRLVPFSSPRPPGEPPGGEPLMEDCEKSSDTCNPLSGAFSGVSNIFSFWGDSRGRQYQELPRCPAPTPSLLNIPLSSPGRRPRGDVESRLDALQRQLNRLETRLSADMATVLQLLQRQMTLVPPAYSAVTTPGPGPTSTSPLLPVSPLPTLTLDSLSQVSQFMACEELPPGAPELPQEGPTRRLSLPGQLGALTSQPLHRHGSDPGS
Sequence of Cannabinoid receptor 2 (P34972 whole entry): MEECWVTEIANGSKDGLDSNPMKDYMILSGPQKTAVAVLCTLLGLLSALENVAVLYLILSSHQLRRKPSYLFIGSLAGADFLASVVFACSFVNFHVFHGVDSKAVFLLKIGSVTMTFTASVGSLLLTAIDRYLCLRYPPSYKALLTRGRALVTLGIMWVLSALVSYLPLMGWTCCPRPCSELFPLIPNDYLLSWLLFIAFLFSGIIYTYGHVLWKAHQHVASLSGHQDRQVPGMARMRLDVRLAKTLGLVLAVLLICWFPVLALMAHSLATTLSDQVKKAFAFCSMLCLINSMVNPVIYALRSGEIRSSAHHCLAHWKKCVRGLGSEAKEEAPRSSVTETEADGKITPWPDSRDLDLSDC
Sequence of Cannabinoid receptor 1 (Rattus norvegicus) (P20272 whole entry): as the sequence (P20272 whole entry) above

In general, Ki refers to a measure of affinity in units of concentration, obtained from inhibition or displacement. Read a high Ki as lower affinity. One may read the solubility as the concentration that dissolves in the medium under given conditions. With `CCCCCOc1ccc(C(=O)c2cccc3ccccc23)c2ccccc12`, the Kp in data set [1] is 0.04. Affinity on Cannabinoid receptor 2 was put at a Ki of 19 nM. In addition, the solubility in data set [2] was < 10 µg/mL.

Compound `CC1CCN(C(=O)c2ccc3c(c2)c2c(n3C(=O)N(C)C)CCN(C3CCOCC3)C2)CC1` had a Ki on Cannabinoid receptor 1 [3] of 2380 nM.

Broadly, the EC50 is the concentration needed to bring the measured effect to its halfway point. `CCOc1ccc(Cn2c3c(c4cc(C(=O)N5CCC(C)CC5)ccc42)CN(C2CCOCC2)CC3)cc1` returned an EC50 at Cannabinoid receptor 1 [4] of 53 nM. This compound also gave a Ki at Cannabinoid receptor 1 [3] of 51 nM.

In the case of `C=CCn1c2c(c3cc(C(=O)N4CCC(C)CC4)ccc31)CN(C1CCSC1)CC2` (stereo not given), in [5], the microsomal CLint was > 300 µL/min/mg. Also, a half-maximal effect at Cannabinoid receptor 1 [4] (EC50) was put at 5 nM.

Regarding `C=CCn1c2c(c3cc(C(=O)N4CCC(C)CC4)ccc31)CN(Cc1ccncc1)CC2`, the microsomal CLint in data set [5] is > 300 µL/min/mg. In addition, the EC50 on Cannabinoid receptor 1 [4] amounted to 1360 nM.

Consider `C=CCn1c2c(c3cc(C(=O)N4CCC(C)CC4)ccc31)CN(C1CCCCC1)CC2`, for which the microsomal CLint in data set [5] was found to be 135 µL/min/mg. Also, the EC50 on Cannabinoid receptor 1 [4] is 60 nM. Further, the affinity at Cannabinoid receptor 1 [3], expressed as Ki, was 56 nM.

As for `C=CCn1c2c(c3cc(C(=O)N4CCC(C)CC4)ccc31)CN(Cc1ccccc1)CC2`, the microsomal CLint in data set [5] is > 300 µL/min/mg. The compound further showed an EC50 on Cannabinoid receptor 1 [4] of 103 nM.

Regarding `CC1CCN(C(=O)c2ccc3c(c2)c2c(n3S(=O)(=O)n3ccnc3)CCN(C3CCOCC3)C2)CC1`, the Ki at Cannabinoid receptor 1 [3] was found to be 592 nM.

One may read the pKa as the negative logarithm of the acid dissociation constant. A high value points to a weaker acid or stronger base. In general, IC50 refers to the concentration that gives 50% inhibition. High values mean a need for much substance, low ones inhibition by little substance. `CCS(=O)(=O)n1c2c(c3cc(C(=O)N4CCC(C)CC4)ccc31)CN(C1CCOC1)CC2` (stereo not given) yielded a pKa in [6] of 5.9. In [7], this compound registered an IC50 of 25000 nM. For the same compound, on Cannabinoid receptor 1 [3], the affinity, expressed as Ki, was 197 nM.

Turning to `C=CCn1c2c(c3cc(C(=O)N4CCC(C)CC4)ccc31)CN(C1CCCC1)CC2`, the microsomal CLint in data set [5] stood at 93 µL/min/mg. The compound further displayed an EC50 on Cannabinoid receptor 1 [4] of 33 nM. For the same compound, the affinity on Cannabinoid receptor 1 [3], expressed as Ki, was 9 nM.

Regarding `C=CCn1c2c(c3cc(C(=O)N4CCC(C)CC4)ccc31)CN(CC1CCCC1)CC2`, the microsomal CLint in data set [5] was > 300 µL/min/mg. In addition, it took 115 nM to reach a half-maximal effect on Cannabinoid receptor 1 [4] (EC50).

Turning to `CC1CCN(C(=O)c2ccc3c(c2)c2c(n3S(C)(=O)=O)CCN(C3CCCC3)C2)CC1`, a half-maximal response on Cannabinoid receptor 1 [4] (EC50) required 50 nM. At Cannabinoid receptor 1 [3], this compound displayed a Ki of 36 nM.

Compound `CCCS(=O)(=O)n1c2c(c3cc(C(=O)N4CCC(C)CC4)ccc31)CN(C1CCOCC1)CC2` yielded a pKa in data set [6] of 7.3. Besides, the EC50 at Cannabinoid receptor 1 [4] worked out at 129 nM. Moreover, the IC50 in [7] was found to be 2000 nM. This compound gave a Ki at Cannabinoid receptor 1 [3] of 115 nM.

Compound `CCNS(=O)(=O)n1c2c(c3cc(C(=O)N4CCC(C)CC4)ccc31)CN(C1CCOCC1)CC2` gave a Ki on Cannabinoid receptor 1 [3] of 424 nM.

One may read the Emax as the maximal effect, on the per cent scale that the assay sets. On Cannabinoid receptor 1 [8], `CCCC(=O)n1c2c(c3cc(C(=O)N4CCC(C)CC4)ccc31)CN(C1CCOCC1)CC2` showed an Emax of 17%. This compound also yielded an EC50 on Cannabinoid receptor 1 [9] of 117 nM. This compound also showed a Ki at Cannabinoid receptor 1 [3] of 102 nM.

In data set [7], `CC1CCN(C(=O)c2ccc3c(c2)c2c(n3C)CCN(C3CCOCC3)C2)CC1` registered an IC50 of 2600 nM. Further, affinity on Cannabinoid receptor 1 [3] was put at a Ki of 76 nM.

In the case of `CCCCCc1cc(O)c2c(c1)OC(C)(C)[C@@H]1CCC(C)=C[C@@H]21` [DRONABINOL], the Kp in data set [1] stood at 1. In addition, the solubility in data set [2] is < 10 µg/mL.

For orientation: Papp means a coefficient for how fast a substance crosses the barrier. As to `CCOc1ccc(Cc2nc3cc(N(C)S(=O)(=O)c4cccs4)ccc3n2CC2CCCCC2)nc1`, the microsomal CLint in data set [5] and in data set [11] was > 300 µL/min/mg throughout. Moreover, the Kp in [1] is 0.07. This compound also showed an EC50 at Cannabinoid receptor 1 [4] of 6 nM. For the same compound, the Ki at Cannabinoid receptor 2 is 0.56 nM; on Cannabinoid receptor 1 [3] it was 3 nM. In addition, the solubility in [2] was < 10 µg/mL. For the same compound, the Papp in data set [10] is 0.6 ×10⁻⁶ cm/s.

Turning to `C=CCn1c2c(c3cc(C(=O)N4CCC(C)CC4)ccc31)CN(Cc1ccccn1)CC2`, on Cannabinoid receptor 1 [4], the EC50 worked out at 5420 nM. This counts as single-digit micromolar.

Consider `CC1CCN(C(=O)c2ccc3c(c2)c2c(n3S(C)(=O)=O)CCN(C3CCOCC3)C2)CC1`, for which the midpoint of the response on Cannabinoid receptor 1 [4], the EC50, lay at 473 nM. This compound returned a Ki on Cannabinoid receptor 1 [3] of 239 nM.

`CCS(=O)(=O)n1c2c(c3cc(C(=O)N4CCC(C)CC4)ccc31)CN(C1CCCC1)CC2` showed an EC50 on Cannabinoid receptor 1 [4] of 11 nM. This compound also registered a Ki on Cannabinoid receptor 1 [3] of 17 nM.

In [7], `Cn1c2c(c3cc(C(=O)N4CCCCC4)ccc31)CN(C1CCOCC1)CC2` came in with an IC50 of 18000 nM. The compound further registered a Ki at Cannabinoid receptor 1 [3] of 226 nM.

On Cannabinoid receptor 1 [4], `CC1CCN(C(=O)c2ccc3c(c2)c2c(n3S(=O)(=O)C(C)C)CCN(C3CCOCC3)C2)CC1` registered an EC50 of 150 nM. Affinity at Cannabinoid receptor 1 [3] was put at a Ki of 170 nM.

For the compound `C=CCn1c2c(c3cc(C(=O)N4CCC(C)CC4)ccc31)CN(C1CCOCC1)CC2`, the microsomal CLint in data set [5] was found to be 42 µL/min/mg. This compound displayed an EC50 at Cannabinoid receptor 1 [4] of 60 nM.

Turning to `CCCn1c2c(c3cc(C(=O)N4CCC(C)CC4)ccc31)CN(C1CCCC1)CC2`, the EC50 at Cannabinoid receptor 1 [4] stood at 45 nM. This compound also registered a Ki at Cannabinoid receptor 1 [3] of 15 nM.

Turning to `CC1CCN(C(=O)c2ccc3c(c2)c2c(n3S(=O)(=O)c3ccccc3)CCN(C3CCOCC3)C2)CC1`, the EC50 at Cannabinoid receptor 1 [4] was 59 nM. Further, the affinity at Cannabinoid receptor 1 [3] corresponds to a Ki of 31 nM.

At Cannabinoid receptor 1 [4], `CC1CCN(C(=O)c2ccc3c(c2)c2c(n3S(=O)(=O)N(C)C)CCN(C3CCCC3)C2)CC1` returned an EC50 of 26 nM. At Cannabinoid receptor 1 [3], the Ki was found to be 22 nM.

With `C=CCn1c2c(c3cc(C(=O)N4CCC(C)CC4)ccc31)CN(CC1CC1)CC2`, the figures for the microsomal CLint in data set [5] and in data set [11] were 66 µL/min/mg and > 300 µL/min/mg, respectively. Moreover, the Emax in [12] stood at 47%. Besides, the Kp in data set [1] came out at 0.74. Moreover, the EC50 on Cannabinoid receptor 1 [4] amounted to 768 nM; at Cannabinoid receptor 1 [13] it was 1440 nM. The Ki was 14 nM on Cannabinoid receptor 2 and 143 nM on Cannabinoid receptor 1 [3]. In data set [2], this compound showed a solubility of 3300 µg/mL (≈ 8430 µM). Also, the Papp in data set [10] is 3 ×10⁻⁶ cm/s.

The compound `CC1CCN(C(=O)c2ccc3c(c2)c2c(n3C)CCN(C3CCCC3)C2)CC1` displayed an EC50 at Cannabinoid receptor 1 [4] of 77 nM. Further, affinity on Cannabinoid receptor 1 [3] was put at a Ki of 32 nM.

In the case of `CCCn1c2c(c3cc(C(=O)N4CCC(C)CC4)ccc31)CN(C1CCOCC1)CC2`, the EC50 at Cannabinoid receptor 1 [4] was found to be 103 nM. The compound also returned a Ki at Cannabinoid receptor 1 [3] of 58 nM.

As to `C=CCn1c2c(c3cc(C(=O)N4CCC(C)CC4)ccc31)CN(Cc1cccnc1)CC2`, in [5], the microsomal CLint is > 300 µL/min/mg. At Cannabinoid receptor 1 [4], the EC50 was > 14000 nM.

As to `CCCCCCC(C)(C)c1cc(O)c2c(c1)OC(C)(C)[C@@H]1CC=C(C(=O)O)C[C@@H]21` [LENABASUM], the Kp in data set [1] worked out at 0.3.

`CC1CCN(C(=O)c2ccc3[nH]c4c(c3c2)CN(C2CCCC2)CC4)CC1`: the EC50 on Cannabinoid receptor 1 [4] was determined as 4250 nM. The compound further had a Ki on Cannabinoid receptor 1 [3] of 264 nM.

`CCCS(=O)(=O)n1c2c(c3cc(C(=O)N4CCC(C)CC4)ccc31)CN(C1CCCC1)CC2` yielded an EC50 at Cannabinoid receptor 1 [4] of 22 nM. The Ki on Cannabinoid receptor 1 [3] is 22 nM.

On to `CCn1c2c(c3cc(C(=O)N4CCC(C)CC4)ccc31)CN(C1CCCC1)CC2`, for which a half-maximal response at Cannabinoid receptor 1 [4] (EC50) required 63 nM. The Ki on Cannabinoid receptor 1 [3] amounted to 34 nM.

Regarding `CCCS(=O)(=O)n1c2c(c3cc(C(=O)N4CCC(C)CC4)ccc31)CN(C1CCOC1)CC2` (stereo not given), the pKa in data set [6] is 5.8. The Ki at Cannabinoid receptor 1 [3] was 320 nM.

Regarding `CC1CCN(C(=O)c2ccc3c(c2)c2c(n3S(=O)(=O)N(C)C)CCN(C3CCOCC3)C2)CC1`, on Cannabinoid receptor 1 [4], the EC50 is 71 nM. Further, the Ki at Cannabinoid receptor 1 [3] stood at 110 nM.
